Legend:
Assay type in all cases: functional
IGROV-1 [1] = assay: Antiproliferative activity against human IGROV1 cells assessed as cell growth at 10 uM; conditions: read-out: Activity
Outline: (§1)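 NCI 60 cell line panel, single-dose screen (10^-5 M) run by the developmental therapeutics program protocol. Results are given as growth percent of treated cells relative to untreated control cells for each line.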

RXF 393 = assay: Antiproliferative activity against human RXF393 cells assessed as cell growth at 10 uM; conditions: read-out: Activity; outline: as §1
SNB-75 = assay: Growth inhibition of human SNB75 cells
Outline: (§2)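 Assayed in the NCI 60 human cancer cell line panel under the Developmental Therapeutics Program protocol. For each line, dose–response curves were plotted against log10 drug concentration. In the one-dose screen at 10^-5 M, growth was given as percent of untreated control cells, and mean graph midpoint values were averaged.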

HCT-116 = assay: Growth inhibition of human HCT116 cells
Outline: (§3)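 NCI 60 cancer cell line screen run per the Developmental Therapeutics Program protocol. Dose–response curves were plotted against log10 drug concentration for each cell line within its subpanel, and mean graph midpoint values were calculated.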

NCI-H226 = assay: Growth inhibition of human NCI-H226 cells; outline: as §3
SK-MEL-2 = assay: Growth inhibition of human SK-MEL-2 cells; outline: as §2
NCI-H522 = assay: Growth inhibition of human NCI-H522 cells; outline: as §3
MDA-MB-231 = assay: Growth inhibition of human MDA-MB-231 cells; outline: as §3
CAKI-1 = assay: Growth inhibition of human Caki1 cells; outline: as §3
HOP-92 = assay: Growth inhibition of human HOP92 cells; outline: as §3
SF-295 = assay: Growth inhibition of human SF295 cells; outline: as §2
UACC-62 = assay: Growth inhibition of human UACC62 cells; outline: as §2
OVCAR-5 = assay: Growth inhibition of human OVCAR5 cells; outline: as §3
ACHN = assay: Growth inhibition of human ACHN cells; outline: as §3
COLO 205 = assay: Growth inhibition of human COLO205 cells; outline: as §3
M14 = assay: Growth inhibition of human M14 cells; outline: as §3
MDA-MB-435 = assay: Growth inhibition of human MDA-MB-435 cells; outline: as §3
HCT-15 = assay: Growth inhibition of human HCT15 cells; outline: as §3
NCI-H322M = assay: Growth inhibition of human NCI-H322M cells; outline: as §3
NCI/ADR-RES = assay: Growth inhibition of human NCI/ADR-RES cells; outline: as §3
SNB-19 = assay: Growth inhibition of human SNB19 cells; outline: as §2
MCF7 = assay: Growth inhibition of human MCF7 cells; outline: as §3
NCI-H460 = assay: Growth inhibition of human NCI-H460 cells; outline: as §3
SN12C = assay: Growth inhibition of human SN12C cells; outline: as §2
SF-268 = assay: Growth inhibition of human SF268 cells; outline: as §2
HCC 2998 = assay: Growth inhibition of human HCC2998 cells; outline: as §3
786-0 = assay: Growth inhibition of human 786-0 cells; outline: as §3
DU-145 = assay: Growth inhibition of human DU145 cells; outline: as §3
IGROV-1 [2] = assay: Growth inhibition of human IGROV1 cells; outline: as §3
HOP-62 = assay: Growth inhibition of human HOP62 cells; outline: as §3
HT-29 = assay: Growth inhibition of human HT-29 cells; outline: as §3
UO-31 = assay: Growth inhibition of human UO31 cells; outline: as §2
KM12 = assay: Growth inhibition of human KM12 cells; outline: as §3
UACC-257 = assay: Growth inhibition of human UACC257 cells; outline: as §2
OVCAR-8 = assay: Growth inhibition of human OVCAR8 cells; outline: as §3
LOX IMVI = assay: Growth inhibition of human LOXIMVI cells; outline: as §3
SK-MEL-5 = assay: Growth inhibition of human SK-MEL-5 cells; outline: as §2
Malme-3M = assay: Growth inhibition of human MALME-3M cells; outline: as §3
BT-549 = assay: Growth inhibition of human BT549 cells; outline: as §3
[3] = read-out: LC50 (the source's name)

O=C1c2ccccc2C(=O)c2c1ccc1nc(-c3ccc4c(c3)OCO4)[nH]c21
growth at 10 µM (IGROV-1 [1]): 93.3%
growth at 10 µM (RXF 393): 120%

CC1(C)Nc2ccc3c(c2N1)C(=O)c1ccccc1C3=O
growth at 10 µM (IGROV-1 [1]): -2.8%
growth at 10 µM (RXF 393): 85.1%

O=C1c2ccccc2C(=O)c2c1ccc1nccnc21
GI50 (SNB-75): 11.9 µM
TGI (SNB-75): > 100 µM
CC50 (SNB-75; [3]): > 100 µM
GI50 (HCT-116): 12.3 µM
TGI (HCT-116): > 100 µM
CC50 (HCT-116; [3]): > 100 µM
GI50 (NCI-H226): 16.6 µM
TGI (NCI-H226): 95.2 µM
CC50 (NCI-H226; [3]): > 100 µM
GI50 (SK-MEL-2): 12.7 µM
TGI (SK-MEL-2): 55.9 µM
CC50 (SK-MEL-2; [3]): > 100 µM
growth at 10 µM (IGROV-1 [1]): 3.44%
GI50 (NCI-H522): 4.64 µM
TGI (NCI-H522): 32.5 µM
CC50 (NCI-H522; [3]): > 100 µM
GI50 (MDA-MB-231): 19.1 µM
LC50 (concentration killing 50% of cells) (MDA-MB-231): > 100 µM
TGI (MDA-MB-231): > 100 µM
GI50 (CAKI-1): 5.83 µM
TGI (CAKI-1): > 100 µM
CC50 (CAKI-1; [3]): > 100 µM
GI50 (HOP-92): 22.5 µM
TGI (HOP-92): > 100 µM
CC50 (HOP-92; [3]): > 100 µM
GI50 (SF-295): 4.35 µM
TGI (SF-295): 32.3 µM
CC50 (SF-295; [3]): > 100 µM
GI50 (UACC-62): 13.3 µM
TGI (UACC-62): 56.1 µM
CC50 (UACC-62; [3]): > 100 µM
GI50 (OVCAR-5): 29.3 µM
TGI (OVCAR-5): > 100 µM
CC50 (OVCAR-5; [3]): > 100 µM
GI50 (ACHN): 3.85 µM
TGI (ACHN): > 100 µM
CC50 (ACHN; [3]): > 100 µM
GI50 (COLO 205): 3.4 µM
TGI (COLO 205): 28.4 µM
CC50 (COLO 205; [3]): > 100 µM
growth at 10 µM (RXF 393): 105%
GI50 (M14): 5.14 µM
TGI (M14): > 100 µM
CC50 (M14; [3]): > 100 µM
GI50 (MDA-MB-435): 11.1 µM
TGI (MDA-MB-435): 23.7 µM
CC50 (MDA-MB-435; [3]): 50.4 µM
GI50 (HCT-15): 4.63 µM
TGI (HCT-15): 84.3 µM
CC50 (HCT-15; [3]): > 100 µM
GI50 (NCI-H322M): 16.3 µM
TGI (NCI-H322M): 96.1 µM
CC50 (NCI-H322M; [3]): > 100 µM
GI50 (NCI/ADR-RES): 5.68 µM
TGI (NCI/ADR-RES): > 100 µM
CC50 (NCI/ADR-RES; [3]): > 100 µM
GI50 (SNB-19): 13.4 µM
TGI (SNB-19): > 100 µM
CC50 (SNB-19; [3]): > 100 µM
GI50 (MCF7): 0.72 µM
TGI (MCF7): 29.8 µM
CC50 (MCF7; [3]): > 100 µM
GI50 (NCI-H460): 2.01 µM
TGI (NCI-H460): 26.9 µM
CC50 (NCI-H460; [3]): > 100 µM
GI50 (SN12C): 13.2 µM
TGI (SN12C): 92.7 µM
CC50 (SN12C; [3]): > 100 µM
GI50 (SF-268): 4.98 µM
TGI (SF-268): > 100 µM
CC50 (SF-268; [3]): > 100 µM
GI50 (HCC 2998): 1.4 µM
TGI (HCC 2998): 83.5 µM
CC50 (HCC 2998; [3]): > 100 µM
GI50 (786-0): 8.87 µM
TGI (786-0): > 100 µM
CC50 (786-0; [3]): > 100 µM
GI50 (DU-145): 11.4 µM
TGI (DU-145): 34.3 µM
CC50 (DU-145; [3]): > 100 µM
GI50 (IGROV-1 [2]): 2.55 µM
TGI (IGROV-1 [2]): 35.9 µM
CC50 (IGROV-1 [2]; [3]): > 100 µM
GI50 (HOP-62): 5.64 µM
TGI (HOP-62): > 100 µM
CC50 (HOP-62; [3]): > 100 µM
GI50 (HT-29): 7.01 µM
TGI (HT-29): > 100 µM
CC50 (HT-29; [3]): > 100 µM
GI50 (UO-31): 3.02 µM
TGI (UO-31): 85.9 µM
CC50 (UO-31; [3]): > 100 µM
GI50 (KM12): 5.26 µM
TGI (KM12): 49.5 µM
CC50 (KM12; [3]): > 100 µM
GI50 (UACC-257): 13 µM
TGI (UACC-257): 68.3 µM
CC50 (UACC-257; [3]): > 100 µM
GI50 (OVCAR-8): 5.07 µM
TGI (OVCAR-8): > 100 µM
CC50 (OVCAR-8; [3]): > 100 µM
GI50 (LOX IMVI): 4.2 µM
TGI (LOX IMVI): 38.9 µM
CC50 (LOX IMVI; [3]): > 100 µM
GI50 (SK-MEL-5): 3.93 µM
TGI (SK-MEL-5): 17.1 µM
CC50 (SK-MEL-5; [3]): 44.4 µM
GI50 (Malme-3M): 4.48 µM
TGI (Malme-3M): 20.7 µM
CC50 (Malme-3M; [3]): 70.8 µM
GI50 (BT-549): 12.2 µM
LC50 (BT-549): > 100 µM
TGI (BT-549): 93.5 µM

Source: ChEMBL document CHEMBL1152649, “Synthesis, cytotoxicity and human telomerase inhibition activities of a series of 1,2-heteroannelated anthraquinones and anthra[1,2-d]imidazole-6,11-dione homologues” (2009)
